Data on 20 compounds can be found in ChEMBL document CHEMBL2016474, “Structure-activity analysis and cell-based optimization of human galactokinase inhibitors” (ACS Med Chem Lett, 2011).

pIC50: −log10 of the molar value. Activity calls are given as the source filed them. The calls are words filed in the database; no cut-off is given here.

Data set [1] concerns the target T1, Galactokinase (Homo sapiens, UniProt P51570). Description: Inhibition of human […] at >50 uM after 30 mins by Kinase-GloTM assay. The procedure, abridged:
(§1)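 GALK in vitro inhibition with IC50 determination; each value from three replicate measurements, given with standard deviation. Compounds not active below 50 μM recorded as exceeding that concentration.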

The target in data set [2] is T1, Galactokinase. The data set is described as follows: Inhibition of human galactokinase after 30 mins by Kinase-GloTM assay. The procedure, abridged:
as §1
(In general: Kinase-Glo reads ATP consumption through a luciferase reaction.)

Data set [3] addresses T1, Galactokinase. The data set is described as follows: Inhibition of […] in human primary fibroblasts derived from GALT-deficient patients assessed as reduction in accumulation of gal-1P at 50 uM preincubated overnight prior galactose challenge measured after 4 hrs. The procedure, abridged:
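Intracellular GALK inhibition in primary fibroblasts from classic galactosemia (GALT-deficient) patients. Compound given at 50 or 100 μM. Read-out is the percent reduction of cellular gal-1P accumulation.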

Data set [4] can be described thus: Toxicity in human primary fibroblasts assessed as visible signs of lethality at 50 uM. The data set is classed as cell-based. To be noted: fibroblast.
Data set [5] is described as follows: Toxicity in human primary fibroblasts. The class given is cell-based. To be noted: fibroblast.
Data set [6] in a line: Toxicity in human primary fibroblasts assessed as lethality at >= 50 uM within 1 hr. To be noted: fibroblast. The class given is cell-based.

T1 sequence (P51570 whole entry): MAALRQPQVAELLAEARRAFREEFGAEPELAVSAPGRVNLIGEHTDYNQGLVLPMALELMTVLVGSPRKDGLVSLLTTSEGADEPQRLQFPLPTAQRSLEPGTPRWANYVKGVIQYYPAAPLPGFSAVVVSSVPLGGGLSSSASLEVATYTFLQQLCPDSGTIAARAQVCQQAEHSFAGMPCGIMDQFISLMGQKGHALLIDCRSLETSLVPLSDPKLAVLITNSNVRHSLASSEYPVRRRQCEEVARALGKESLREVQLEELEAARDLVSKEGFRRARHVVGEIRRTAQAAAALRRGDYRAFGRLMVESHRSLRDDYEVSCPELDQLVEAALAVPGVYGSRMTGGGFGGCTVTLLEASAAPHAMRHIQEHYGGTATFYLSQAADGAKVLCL

One may read the inhibition as the drop in the measured response relative to a control, in per cent. As for `CCCCSC1=C(C#N)C(=O)NC(c2ccccc2O)S1` (stereo not given), in data set [1], the inhibition result is “inactive”.
Broadly, the pIC50 is the negative decadic logarithm of the IC50, by convention in mol/L. The low end stands for a high IC50, the high end for a low IC50. `N#CC1=C(SCc2cccc(N3CCOCC3)c2)SC(c2cc(O)ccc2O)NC1=O` (stereo not given) showed a pIC50 in data set [2] of 6.05. In data set [3], the inhibition entry is “inactive”.
`N#CC1=C(SCc2ccccc2)SC(c2ccc3c(c2)OCO3)NC1=O` (stereo not given) showed a pIC50 in data set [2] of 4.65.
Regarding `N#CC1=C(SCc2ccccc2)SCNC1=O`, in data set [1], the inhibition result is “inactive”.
For the compound `N#CC1=C(SCc2cccc(N3CCOCC3)c2)SC(c2ccc(O)c(O)c2)NC1=O` (stereo not given), in data set [2], the pIC50 is 5.92. Besides, the inhibition in data set [3] was 16%. Moreover, the Activity entry in data set [4] is given as “Non-toxic”.
With `N#CC1=C(SCc2ccccc2)SC(c2cccc(O)c2)NC1=O` (stereo not given), the pIC50 in data set [2] was 4.30.
Turning to `N#CC1=C(SCc2ccccc2)SC(c2ccc(O)cc2)NC1=O` (stereo not given), the negative-log IC50 (pIC50) in data set [2] was 5.74. This pIC50 is 1.44 log units higher than that of the compound before.
In turn, `N#CC1=C(SCc2cccc(N3CCOCC3)c2)SC(c2ccc(O)cc2)NC1=O` (stereo not given) gave a pIC50 in data set [2] of 5.62. For the same compound, the inhibition result in data set [3] was “inactive”. For the same compound, the Activity entry in data set [4] is given as “Non-toxic”.
In the case of `N#CC1=C(SCc2ccccc2)SC(c2ccc(O)c(O)c2)NC1=O` (stereo not given), in data set [5], the Activity result is “Toxic”.
For the compound `N#CC1=C(SCc2ccccc2)SC(c2ccc(O)cc2O)NC1=O` (stereo not given), the pIC50 in data set [2] was 5.92.
As to `CC1(C)NC(=O)C(C#N)=C(SCc2ccccc2)S1`, in data set [1], the inhibition entry was “inactive”.
With `CC(=O)Oc1ccc(C2NC(=O)C(C#N)=C(SCc3ccccc3)S2)cc1OC(C)=O` (stereo not given), the Activity result in data set [6] is given as “Toxic”.
As for `CC1NC(=O)C(C#N)=C(SCc2ccccc2)S1` (stereo not given), in data set [1], the inhibition entry was “inactive”.
As for `COc1ccc(C2NC(=O)C(C#N)=C(SCc3ccccc3)S2)cc1` (stereo not given), in data set [2], the pIC50 was less than 4.30.
On to `N#CC1=C(SCc2ccc(O)cc2)SC2(CCC(C(=O)O)CC2)NC1=O` (stereo not given), for which, in data set [1], the inhibition entry was “inactive”.
As to `N#CC1=C(SCc2ccccc2)SC(c2cc(O)ccc2O)NC1=O` (stereo not given), the pIC50 in data set [2] was 6.15.
On to `N#CC1=C(SCc2ccccc2)SC(c2ccc(C(=O)O)cc2)NC1=O` (stereo not given), for which the inhibition entry in data set [2] is “Active”.
Take `CSC1=C(C#N)C(=O)NC(c2ccccc2O)S1` (stereo not given): in data set [2], the inhibition result was “Active”.
Regarding `CSC1=C(C#N)C(=O)NC(c2ccc(Cl)cc2Cl)S1` (stereo not given), the inhibition result in data set [1] is “inactive”.
In data set [2], `N#CC1=C(SCc2ccccc2)SC(c2ccccc2O)NC1=O` (stereo not given) had a pIC50 of 4.92.
